Test results published in ChEMBL document CHEMBL1828535, “Synthesis and in vitro activity of novel N-3 acylated TSAO-T compounds against HIV-1 and HCV” (Eur J Med Chem, 2011).
Calls of active or inactive are those of the source. The rule behind the calls is not given here.

How the values were obtained:
[1] = tested on: Human immunodeficiency virus 2; assay: Antiviral activity against HIV2 ROD infected in human CEM cells assessed as inhibition of virus-induced cytopathicity after 4 days; format: functional, organism-based; conditions: Human immunodeficiency virus 2, ISOLATE ROD, CCRF-CEM, 96 h
Summary of the method: (§1)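 CEM cells at 4 x 10⁶/mL infected with HIV-1 IIIB or HIV-2 ROD at ~100 CCID₅₀ per mL of cell suspension; compound present; syncytia formation scored microscopically after 4 days; EC₅₀ = concentration inhibiting virus-induced cytopathicity by 50%.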

[2] = tested on: Human immunodeficiency virus 1; assay: Antiviral activity against HIV1 3B infected in human CEM cells assessed as inhibition of virus-induced cytopathicity after 4 days; format: functional, organism-based; conditions: Human immunodeficiency virus 1, 3B, CCRF-CEM, 96 h; summary of the method: as §1
Hepatitis C virus = assay: Antiviral activity against HCV2a JFH1 infected in human Huh7 cells assessed as inhibition of viral replication after 72 hrs by luciferase reporter gene assay; format: functional, organism-based, Hepacivirus hominis; conditions: JFH-1, Huh-7, 72 h
[3] = Chemical stability of the compound in phosphate buffered saline assessed as compound degradation after 72 hrs; format: physicochemical; conditions: buffer
Summary of the method: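 Compound held in PBS at 37 °C for 72 h; degradation judged by comparing LCMS spectra before and after incubation.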

[4] = Cytotoxicity against human HuH7 cells after 72 hrs; format: cell-based, Huh-7
[5] = Cytotoxicity against human CEM cells after 4 days; format: cell-based; conditions: CEM (CCRF-CEM) cells
Summary of the method: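 CC₅₀ taken as concentration inhibiting CEM cell proliferation by 50%.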

[6] = tested on: Human immunodeficiency virus 1; assay: Antiviral activity against HIV1 harboring reverse transcriptase E138K mutant infected in human CEM cells assessed as inhibition of virus-induced cytopathicity after 4 days; format: functional, organism-based; conditions: CCRF-CEM
Summary of the method: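 CEM cells at 4 x 10⁶ cells/mL infected with HIV-1/E138K (RT mutant strain selected under TSAO-m³T) at about 100 CCID₅₀ per mL of cell suspension. Syncytia formation scored microscopically after 4 days. EC₅₀ taken as the concentration inhibiting virus-induced cytopathicity by 50%.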

Row | SMILES | EC50 [1] | EC50 [2] | EC50 (Hepatitis C virus) | Stability [3] | CC50 at 72 h [4] | CC50 at 96 h [5] | inhibition [6]
1 | COC(=O)CCCC(=O)n1c(=O)c(C)cn([C@@H]2O[C@H](CO[Si](C)(C)C(C)(C)C)[C@@]3(OS(=O)(=O)C=C3N)[C@H]2O[Si](C)(C)C(C)(C)C)c1=O | ≥ 4 µM | 0.054 µM | 11 µM | Stable | > 100 µM | 9.9 µM | inactive
2 | Cc1cn([C@@H]2O[C@H](CO[Si](C)(C)C(C)(C)C)[C@@]3(OS(=O)(=O)C=C3N)[C@H]2O[Si](C)(C)C(C)(C)C)c(=O)n(C(=O)CCCC(=O)OCc2ccccc2)c1=O | ≥ 4 µM | 0.04 µM | 10 µM | Stable | > 100 µM | 9.2 µM | inactive
3 | Cc1cn([C@@H]2O[C@H](CO[Si](C)(C)C(C)(C)C)[C@@]3(OS(=O)(=O)C=C3N)[C@H]2O[Si](C)(C)C(C)(C)C)c(=O)n(C(=O)CCCBr)c1=O | ≥ 4 µM | 0.052 µM | 43 µM | Stable | > 100 µM | 11 µM | inactive
4 | CSC(=O)CCCC(=O)n1c(=O)c(C)cn([C@@H]2O[C@H](CO[Si](C)(C)C(C)(C)C)[C@@]3(OS(=O)(=O)C=C3N)[C@H]2O[Si](C)(C)C(C)(C)C)c1=O | ≥ 4 µM | 0.037 µM | 7 µM | Stable | > 100 µM | 9.9 µM | inactive
5 | COC(=O)n1c(=O)c(C)cn([C@@H]2O[C@H](CO[Si](C)(C)C(C)(C)C)[C@@]3(OS(=O)(=O)C=C3N)[C@H]2O[Si](C)(C)C(C)(C)C)c1=O | ≥ 100 µM | 0.07 µM | > 100 µM | Stable | > 100 µM | > 100 µM | inactive
6 | CNC(=O)CCCCn1c(=O)c(C)cn([C@@H]2O[C@H](CO[Si](C)(C)C(C)(C)C)[C@@]3(OS(=O)(=O)C=C3N)[C@H]2O[Si](C)(C)C(C)(C)C)c1=O | > 10 µM |  |  |  |  | 10 µM | inactive
7 | Cc1cn([C@@H]2O[C@H](CO[Si](C)(C)C(C)(C)C)[C@@]3(OS(=O)(=O)C=C3N)[C@H]2O[Si](C)(C)C(C)(C)C)c(=O)n(C(=O)C2CC2)c1=O | ≥ 4 µM | 0.042 µM | 8.5 µM | Stable | > 100 µM | 11 µM | inactive
8 | C[C@@]1(O)[C@H](O)[C@@H](CO)O[C@H]1n1ccc(N)nc1=O |  |  | 2.4 µM |  | > 33 µM |  | inactive
9 | Cc1cn([C@@H]2O[C@H](CO[Si](C)(C)C(C)(C)C)[C@@]3(OS(=O)(=O)C=C3N)[C@H]2O[Si](C)(C)C(C)(C)C)c(=O)n(C(=O)CCCC(=O)NCc2ccccc2)c1=O | ≥ 4 µM | 0.052 µM | 7.6 µM | Stable | > 100 µM | 8.8 µM | inactive
10 | COC(=O)c1cccc(C(=O)n2c(=O)c(C)cn([C@@H]3O[C@H](CO[Si](C)(C)C(C)(C)C)[C@@]4(OS(=O)(=O)C=C4N)[C@H]3O[Si](C)(C)C(C)(C)C)c2=O)c1 | ≥ 4 µM | 0.041 µM | 8.2 µM | Stable | > 100 µM | 14 µM | inactive
11 | Cc1cn([C@@H]2O[C@H](CO[Si](C)(C)C(C)(C)C)[C@@]3(OS(=O)(=O)C=C3N)[C@H]2O[Si](C)(C)C(C)(C)C)c(=O)n(C(=O)CCCC(N)=O)c1=O | ≥ 4 µM | 0.038 µM | 9 µM | Stable | > 100 µM | 8.7 µM | inactive
12 | CNC(=O)CCCC(=O)n1c(=O)c(C)cn([C@@H]2O[C@H](CO[Si](C)(C)C(C)(C)C)[C@@]3(OS(=O)(=O)C=C3N)[C@H]2O[Si](C)(C)C(C)(C)C)c1=O | ≥ 4 µM | 0.059 µM | 12 µM | Stable | > 100 µM | 9.1 µM | inactive
13 | Cc1cn([C@@H]2O[C@H](CO[Si](C)(C)C(C)(C)C)[C@@]3(OS(=O)(=O)C=C3N)[C@H]2O[Si](C)(C)C(C)(C)C)c(=O)n(C(=O)OC(C)(C)C)c1=O |  |  |  |  |  | 26 µM | inactive
14 | Cc1cn([C@@H]2O[C@H](CO[Si](C)(C)C(C)(C)C)[C@@]3(OS(=O)(=O)C=C3N)[C@H]2O[Si](C)(C)C(C)(C)C)c(=O)n(C(=O)CCCC(=O)N(C)C)c1=O | ≥ 4 µM | 0.032 µM | 4.4 µM | Stable | > 100 µM | 9.5 µM | inactive
15 | Cc1cn([C@@H]2O[C@H](CO[Si](C)(C)C(C)(C)C)[C@@]3(OS(=O)(=O)C=C3N)[C@H]2O[Si](C)(C)C(C)(C)C)c(=O)n(C)c1=O | > 250 µM | 0.037 µM | > 100 µM |  | > 100 µM | 115 µM | inactive
16 | Cc1cn([C@@H]2O[C@H](CO[Si](C)(C)C(C)(C)C)[C@@]3(OS(=O)(=O)C=C3N)[C@H]2O[Si](C)(C)C(C)(C)C)c(=O)n(C(=O)c2ccccc2)c1=O | ≥ 4 µM | 0.049 µM | 9.8 µM | Stable | > 100 µM | 54 µM | inactive
17 | Cc1cn([C@@H]2O[C@H](CO[Si](C)(C)C(C)(C)C)[C@@]3(OS(=O)(=O)C=C3N)[C@H]2O[Si](C)(C)C(C)(C)C)c(=O)[nH]c1=O | > 20 µM |  | 14 µM |  | > 100 µM | 12 µM | inactive
18 | Cc1cn([C@@H]2O[C@H](CO[Si](C)(C)C(C)(C)C)[C@@]3(OS(=O)(=O)C=C3N)[C@H]2O[Si](C)(C)C(C)(C)C)c(=O)n(C(=O)CCCC(=O)OC(C)(C)C)c1=O | ≥ 4 µM | 0.033 µM | 11 µM | Stable | > 100 µM | 11 µM | inactive
